MrgX1 allo act = positive allosteric modulators of MrgX1, primary screen, HEK293 cells, Fluo-4 calcium flux; Mas-related G-protein coupled receptor member X1 (Homo sapiens), Q96LB2; FDSS; active compounds read high; B-score at 10 µM; 310,000 tested, 0.63% active; AID 588675, 2011;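 active means plate-corrected calcium response at least 3 library SD above typical, normal starting fluorescence, not activating the receptor alone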;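 further: compound read alongside a low EC10 to EC30 dose of BAM8-22 agonist; peak minus trough fluorescence over baseline measured at the second addition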
Target sequence (Q96LB2 whole entry, looked up): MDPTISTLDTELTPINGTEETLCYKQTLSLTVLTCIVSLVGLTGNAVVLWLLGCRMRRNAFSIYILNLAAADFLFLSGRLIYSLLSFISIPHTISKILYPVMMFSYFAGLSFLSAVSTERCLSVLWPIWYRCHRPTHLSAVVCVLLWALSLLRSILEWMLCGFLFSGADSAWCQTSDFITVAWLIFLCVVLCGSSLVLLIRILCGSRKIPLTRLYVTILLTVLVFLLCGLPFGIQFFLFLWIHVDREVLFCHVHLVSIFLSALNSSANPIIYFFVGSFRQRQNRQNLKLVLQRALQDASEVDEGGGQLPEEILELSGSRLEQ
MrgX1 antagonist = antagonists of human MrgX1 receptor, primary screen, HEK293 cells, Fluo-4 calcium flux. BAM8-22 antagonism; active compounds read low. Mas-related G-protein coupled receptor member X1 (Homo sapiens), Q96LB2. 310,000 tested, 1.3% active. B-score at 10 µM;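 active means calcium-response B-score plate-corrected more than 3 library SD below zero, starting fluorescence within 5 deviations, no agonist response on first addition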;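 further: peak minus trough fluorescence over baseline after final BAM8-22 challenge near maximal dose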
RGS4 pot = RGS4 potentiators or activators, primary screen, cell-based, HEK293 M3R inducible RGS4, calcium flux | carbachol calcium flux Fluo4; active compounds read low | B-score at 10 µM | 310,000 tested, 0.92% active | AID 463111, 2010;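 active means B-score of the integrated calcium signal more than 4 SD below the library mean, with starting fluorescence not abnormally high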;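 further: negative B-score means reduced calcium response which marks RGS4 activation or potentiation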
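System: HEK293 FlpIn-TREx cells, stable M3R, doxycycline-inducible RGS4. Timing: overnight RGS4 induction, 30 min dye load 37 °C, 20 min compound RT. Also added: carbachol, ECmax concentration. Measured by: Fluo4 fluorescence kinetic imaging of calcium. Evaluation: integrated calcium ratio converted to B score.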
RGS4 inh = RGS4 inhibitors, primary screen, cell-based, HEK293 M3R inducible RGS4, calcium flux; 310,000 tested, 0.45% active; B-score at 10 µM; Fluo-4 calcium flux; active compounds read high; triggered by carbachol at its EC20;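 active means B-score, a plate-corrected calcium signal, over three deviations above library mean, with baseline fluorescence within five deviations of library mean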;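 further: RGS4 expression induced by doxycycline in cells with stable M3 receptor; B-score is computed from the integrated fluorescence ratio over baseline after carbachol; higher B-score means a larger calcium signal and so more RGS4 inhibition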
Target sequence (P49798 whole entry, looked up): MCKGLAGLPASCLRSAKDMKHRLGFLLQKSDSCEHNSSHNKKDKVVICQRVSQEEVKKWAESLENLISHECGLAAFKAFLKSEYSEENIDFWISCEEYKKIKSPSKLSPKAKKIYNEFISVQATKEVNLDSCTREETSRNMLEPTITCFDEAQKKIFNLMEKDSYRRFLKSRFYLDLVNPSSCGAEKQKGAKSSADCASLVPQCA
MrgX1 agonist = agonists of human MrgX1 receptor, primary screen, HEK293 cells, Fluo-4 calcium flux; 310,000 tested, 0.44% active; B-score at 10 µM; Fluo-4 calcium fluorescence, agonist mode; active compounds read high; AID 588627, 2011;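 active means calcium response B-score plate-corrected fluorescence ratio at least 3 library SD, with starting fluorescence B-score inside 5 SD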
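times = overnight plating, then 30 min 37 °C plus 30 min room-temperature dye loading | assay system = stable human MrgX1 HEK293 cell line | input = fifteen thousand cells per well | signal = kinetic calcium dye fluorescence, Fluo-4 NW | dosing = compound delivered in addition one of three | read-out = B-scored fluorescence response ratio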
MrgX1 allo conf = MrgX1 positive allosteric modulators, duplicate retest, confirmation, HEK293 cells, Fluo-4 calcium flux; shares compounds with MrgX1 allo act; Fluo-4 calcium fluorescence, FDSS; activation (ratio percentage), % at 10 µM; 1,200 tested, 13% active; AID 602413, 2012;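 active means ratio at least 3 SD above the weak peptide control, stable starting fluorescence, no direct agonism earlier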;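 further: compound followed by low BAM8-22 agonist challenge near EC20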
HEK293 Ca flux = nonspecific calcium signal in parental HEK293, confirmation, counter-screen for MrgX1 antagonist project, parental HEK293 cells, Fluo-4 calcium flux; shares compounds with MrgX1 antagonist; AID 624111, 2012; fluorescence ratio F(max-min)/F0 at 10 µM; 4,000 tested, 2% active; Fluo-4 calcium fluorescence, FDSS;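 active means duplicate-averaged calcium fluorescence ratio at least three times the standard deviation of buffer wells, a nonspecific response in parental cells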
HEK293 Ca counter = calcium response in parental HEK293 cells, primary screen, counter-screen for MrgX1 allosteric activator project, cell-based, Fluo-4 calcium flux, duplicate. shares compounds with MrgX1 antagonist. Fluo-4 fluorescence ratio; active compounds read high. fluorescence ratio F(max-min)/F0 at 10 µM. 4,000 tested, 0.4% active. AID 624114, 2012;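 active means calcium fluorescence ratio, averaged over duplicates, at least 3 SD of the buffer-well ratio, meaning a nonspecific response in receptor-free cells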;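 further: untransfected parental HEK293 lacking MrgX1 used as counterscreen for MrgX1 allosteric activators; fluorescence change taken during the second addition on a kinetic imager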
HEK293 Ca cntr2 = calcium response in parental HEK293 cells, primary screen, counter-screen for MrgX1 agonist project, cell-based, Fluo-4 calcium flux, duplicate, agonist mode; shares compounds with MrgX1 antagonist; Fluo-4 calcium fluorescence (FDSS); active compounds read high; fluorescence ratio F(max-min)/F0 at 10 µM; 4,000 tested, 8.7% active; AID 624115, 2012;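 active means calcium fluorescence ratio at least three times the spread of buffer wells, meaning a non-specific response in parental cells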
Active calls of the source: *; i = inactive; nt = no result shown. A selection: hits, their analogues and other compounds. The true share with any hit is near 3.5%.

SMILES | MrgX1 allo act | MrgX1 antagonist | RGS4 pot | RGS4 inh | MrgX1 agonist | MrgX1 allo conf | HEK293 Ca flux | HEK293 Ca counter | HEK293 Ca cntr2
COC(=O)c1cc(C#N)c(SCc2ccccc2)nc1C | 6.94* | i | i | i | i | i | i | i | i
COc1ccc(Nc2nnc(SCC(=O)NC(=O)Nc3ccc4c(c3)OCCO4)s2)cc1 | i | i | i | i | i | nt | nt | nt | nt
Cc1c(C(C)(C)C)c(C=S)n2ccccc12 | 8.5* | i | i | i | i | i | i | i | i
O=C(C1CCCN(S(=O)(=O)c2cccs2)C1)N1CCc2ccccc2C1 (configuration not stated) | 9.63* | i | i | i | i | i | i | i | i
COc1ccc(/C=C2\SC(=S)N(CCCC(=O)Nc3ccccc3C(=O)O)C2=O)cc1OC | 21.9* | i | i | i | i | i | i | i | 52.6*
CCn1c(SCC(=O)Nc2ccccc2Br)nnc1-c1cnccn1 | i | i | i | i | i | nt | nt | nt | nt
CC(C)(C)Sc1ccc2nc3c(n2c1)CCCC3 | 16.4* | i | i | i | i | i | i | i | i
O=[N+]([O-])c1ccc(S(=O)(=O)Nc2nnc(C(F)(F)F)s2)cc1 | i | i | i | i | i | nt | nt | nt | nt
COc1ccc(C(=O)NCC(=O)OCC(=O)c2ccc3c(c2)NC(=O)CO3)cc1 | 7.56* | i | i | i | i | i | i | 48* | i
O=c1c2ccccc2nc(/C=C/c2ccccc2)n1CCCO | 11.2* | i | i | i | i | i | i | i | i
CC(=O)Nc1ccc(N2C(=O)CSC2c2cccc(Br)c2)cc1 (configuration not stated) | i | i | i | i | i | nt | nt | nt | nt
CCN(CC)CCOc1ccc2c(c1)C(=NO)c1cc(OCCN(CC)CC)ccc1-2 | i | i | i | i | i | nt | nt | nt | nt
O=C(Nc1nc(-c2cccs2)c(C(=O)C(F)(F)F)s1)c1ccco1 | 7.6* | i | i | i | i | i | i | i | i
CCc1ccc(-n2cnc3cc(C(=O)NCC(OC)OC)ccc32)cc1 | i | i | i | i | i | nt | nt | nt | nt
CCn1c(/C=C/c2ccccc2)nc2ccccc2c1=O | 7.71* | i | i | i | i | i | i | i | i
Cc1cccc(CCNC(=O)C2CCN(S(=O)(=O)c3ccccc3)CC2)c1 | 10.6* | i | i | i | i | i | i | i | i
CCOc1ccc2nc(N3CCCC(C(=O)NCC4CCCO4)C3)sc2c1 (configuration not stated) | 6.62* | i | i | i | i | i | i | i | i
O=C(Nc1ccccc1)N1CCC(c2ccccc2)C1 (configuration not stated) | i | i | i | i | i | nt | nt | nt | nt
CC(C)S(=O)(=O)c1cnc(N2CCOCC2)nc1N | 16.3* | i | i | i | i | i | i | i | i
Cc1ccc(OCc2nnnn2-c2ccccc2)cc1 | i | i | i | i | i | nt | nt | nt | nt
CN(C)CCCNc1ccc(-c2cc(Nc3cccc(Cl)c3)ncn2)cn1 | 7.82* | i | i | i | i | i | i | i | i
Cn1cnc([N+](=O)[O-])c1SCCO | i | i | i | i | i | nt | nt | nt | nt
O=c1[nH]cnc2c1ncn2[C@@H]1O[C@H](CO)[C@@H](O)[C@H]1O | i | i | i | i | i | nt | nt | nt | nt
C=CCN(C(=O)CCC(=O)Nc1cc(C)on1)C(C(=O)NC1CCCC1)c1ccc(C)cc1 (configuration not stated) | i | i | i | i | i | nt | nt | nt | nt
Cc1ccc(CN2CCN(C3CCOCC3)CC2CCO)cc1 (configuration not stated) | 8.87* | i | i | i | i | i | i | i | i
SMILES | MrgX1 allo act | MrgX1 antagonist | RGS4 pot | RGS4 inh | MrgX1 agonist | MrgX1 allo conf | HEK293 Ca flux | HEK293 Ca counter | HEK293 Ca cntr2
CN1C(=O)C(C)(C)c2cc(S(=O)(=O)NCc3ccc(C(=O)NCc4ccco4)cc3)ccc21 | i | i | i | i | i | nt | nt | nt | nt
Cc1nc([N+](=O)[O-])c(C(=O)OCc2ccccc2F)n1C | i | i | i | i | i | nt | nt | nt | nt
COc1cccc(C(=O)CN(C(=O)c2ccc(Cl)cc2Cl)N2C(=O)c3ccccc3C2=O)c1 | i | i | i | i | i | nt | nt | nt | nt
C=C(C)CN(CC)C(=O)CN1C(=O)NC2(CCCc3ccccc32)C1=O (configuration not stated) | i | i | i | i | i | nt | nt | nt | nt
CC1(C)CC2CC(C)(CN2c2ncnc3ccccc23)C1 (configuration not stated) | 24.5* | i | i | i | i | 25.5%* | i | i | i
Nn1c(SCC(=O)Nc2cccc(S(N)(=O)=O)c2)nnc1C1CC1 | 7.84* | i | i | i | i | i | i | i | i
Cc1ccc(S(=O)(=O)/N=C(/Sc2ccccc2C(=O)O)c2ccccc2)cc1 | i | i | i | i | i | nt | nt | nt | nt
O=C(CSc1nc(=O)n2ccccc2n1)OCc1ccccc1 | i | i | i | i | i | nt | nt | nt | nt
CC1=C([N+](=O)[O-])C(c2ccc(Cl)cc2)NC(=O)N1 (configuration not stated) | i | i | i | i | i | nt | nt | nt | nt
COC(C[C@@H](O)C[C@H](O)COCc1ccccc1)OC | nt | nt | i | i | nt | nt | nt | nt | nt
COc1ccccc1-c1noc(CCCC(=O)NC2CCCCC2)n1 | i | i | i | i | i | nt | nt | nt | nt

Screening data from PubChem BioAssay.
